In brackets after ≈: the same amount, converted by molar mass.
Experiments:
Format in all cases: functional
Streptococcus pneumoniae [1] = experiment: Antimicrobial activity against Streptococcus pneumoniae 6 constitutively expressing ermB after 20 hrs by agar dilution method; details: Streptococcus pneumoniae, 20 h; read-out: MIC
Method in brief: (§1)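 Streptococci, H. influenzae and M. catarrhalis were precultured on blood agar plates. Suspensions of about 10⁶ CFU/ml were inoculated onto sensitivity disk agar supplemented with 5% horse blood and incubated at 37 °C for 20 h. MIC was read as the lowest drug concentration with no visible growth.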

Haemophilus influenzae [2] = experiment: Antimicrobial activity against drug-susceptible Haemophilus influenzae 3 after 20 hrs by agar dilution method; details: Haemophilus influenzae, 20 h; read-out: MIC; method in brief: as §1
Staphylococcus aureus [3] = experiment: Antimicrobial activity against drug-susceptible Staphylococcus aureus 3 after 20 hrs by agar dilution method; details: Staphylococcus aureus, 20 h; read-out: MIC
Method in brief: (§2)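 Agar dilution MIC. S. aureus seed culture was grown in sensitivity test broth. Cell suspension (about 10⁶ CFU/ml) was inoculated onto sensitivity disk agar with 5% horse blood and incubated at 37 °C for 20 h. MIC was the lowest drug concentration that prevented visible growth.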

Moraxella catarrhalis [4] = experiment: Antimicrobial activity against drug-susceptible Moraxella catarrhalis 2 after 20 hrs by agar dilution method; details: Moraxella catarrhalis, 20 h; read-out: MIC; method in brief: as §1
Streptococcus pyogenes [5] = experiment: Antimicrobial activity against Streptococcus pyogenes 2 constitutively expressing ermB after 20 hrs by agar dilution method; method in brief: as §1
Streptococcus pneumoniae [6] = experiment: Antimicrobial activity against Streptococcus pneumoniae 4 constitutively expressing ermB after 20 hrs by agar dilution method; details: Streptococcus pneumoniae, 20 h; read-out: MIC; method in brief: as §1
Haemophilus influenzae [7] = experiment: Antimicrobial activity against drug-susceptible Haemophilus influenzae 1 after 20 hrs by agar dilution method; details: Haemophilus influenzae, 20 h; read-out: MIC; method in brief: as §1
Streptococcus pneumoniae [8] = experiment: Antimicrobial activity against Streptococcus pneumoniae 9 expressing mefA after 20 hrs by agar dilution method; details: Streptococcus pneumoniae, 20 h; read-out: MIC; method in brief: as §1
Staphylococcus aureus [9] = experiment: Antimicrobial activity against Staphylococcus aureus 6 expressing inducible ermB after 20 hrs by agar dilution method; method in brief: as §2
Streptococcus pneumoniae [10] = experiment: Antimicrobial activity against Streptococcus pneumoniae 5 constitutively expressing ermB/mefA after 20 hrs by agar dilution method; details: Streptococcus pneumoniae, 20 h; read-out: MIC; method in brief: as §1
Moraxella catarrhalis [11] = experiment: Antimicrobial activity against drug-susceptible Moraxella catarrhalis 1 after 20 hrs by agar dilution method; details: Moraxella catarrhalis, 20 h; read-out: MIC; method in brief: as §1
Streptococcus pneumoniae [12] = experiment: Antimicrobial activity against drug-susceptible Streptococcus pneumoniae DP1 Type1 after 20 hrs by agar dilution method; details: Streptococcus pneumoniae, 20 h; read-out: MIC; method in brief: as §1
Streptococcus pneumoniae [13] = experiment: Antimicrobial activity against Streptococcus pneumoniae 10 expressing mefA after 20 hrs by agar dilution method; details: Streptococcus pneumoniae, 20 h; read-out: MIC; method in brief: as §1
Staphylococcus aureus [14] = experiment: Antimicrobial activity against Staphylococcus aureus 4 constitutively expressing ermA after 20 hrs by agar dilution method; method in brief: as §2
Streptococcus pyogenes [15] = experiment: Antimicrobial activity against drug-susceptible Streptococcus pyogenes 1 after 20 hrs by agar dilution method; details: Streptococcus pyogenes, 20 h; read-out: MIC; method in brief: as §1
Streptococcus pneumoniae [16] = experiment: Antimicrobial activity against Streptococcus pneumoniae 7 expressing inducible ermB after 20 hrs by agar dilution method; details: Streptococcus pneumoniae, 20 h; read-out: MIC; method in brief: as §1
Streptococcus pneumoniae [17] = experiment: Antimicrobial activity against drug-susceptible Streptococcus pneumoniae 3 after 20 hrs by agar dilution method; details: Streptococcus pneumoniae, 20 h; read-out: MIC; method in brief: as §1
Staphylococcus aureus [18] = experiment: Antimicrobial activity against drug-susceptible Staphylococcus aureus 209P JC-1 after 20 hrs by agar dilution method; details: Staphylococcus aureus, 209P, 20 h; read-out: MIC; method in brief: as §2
Haemophilus influenzae [19] = experiment: Antimicrobial activity against drug-susceptible Haemophilus influenzae 2 after 20 hrs by agar dilution method; details: Haemophilus influenzae, 20 h; read-out: MIC; method in brief: as §1
Streptococcus pyogenes [20] = experiment: Antimicrobial activity against Streptococcus pyogenes 3 expressing mefA after 20 hrs by agar dilution method; details: Streptococcus pyogenes, 20 h; read-out: MIC; method in brief: as §1
Staphylococcus aureus [21] = experiment: Antimicrobial activity against drug-susceptible Staphylococcus aureus 2 after 20 hrs by agar dilution method; details: Staphylococcus aureus, 20 h; read-out: MIC; method in brief: as §2
Haemophilus influenzae [22] = experiment: Antimicrobial activity against drug-susceptible Haemophilus influenzae 4 after 20 hrs by agar dilution method; details: Haemophilus influenzae, 20 h; read-out: MIC; method in brief: as §1
Streptococcus pneumoniae [23] = experiment: Antimicrobial activity against Streptococcus pneumoniae 8 expressing inducible ermB after 20 hrs by agar dilution method; details: Streptococcus pneumoniae, 20 h; read-out: MIC; method in brief: as §1
Staphylococcus aureus [24] = experiment: Antimicrobial activity against Staphylococcus aureus 5 expressing inducible ermB after 20 hrs by agar dilution method; details: Staphylococcus aureus, 20 h; read-out: MIC; method in brief: as §2
Streptococcus pneumoniae [25] = experiment: Antimicrobial activity against drug-susceptible Streptococcus pneumoniae 2 after 20 hrs by agar dilution method; details: Streptococcus pneumoniae, 20 h; read-out: MIC; method in brief: as §1

## CCOC(=O)[C@H]1[C@H](C)O[C@@H](O[C@H]2[C@H](N(C)C)[C@@H](O)[C@H](O[C@H]3[C@@H](CC=O)C[C@@H](C)[C@@H](O)CN(C)CCC[C@H](C/C=C/c4ccccc4)OC(=O)C[C@@H](OC(=O)CC)[C@@H]3OC)O[C@@H]2C)C[C@@]1(C)O
Streptococcus pneumoniae [1]
  MIC: > 128 µg/mL
Haemophilus influenzae [2]
  MIC: 16 µg/mL (≈ 17.1 µM)
Staphylococcus aureus [3]
  MIC: 0.25 µg/mL (≈ 0.267 µM)
Moraxella catarrhalis [4]
  MIC: 1 µg/mL (≈ 1.07 µM)
Streptococcus pyogenes [5]
  MIC: > 128 µg/mL
Streptococcus pneumoniae [6]
  MIC: 128 µg/mL (≈ 137 µM)
Haemophilus influenzae [7]
  MIC: 64 µg/mL (≈ 68.4 µM)
Streptococcus pneumoniae [8]
  MIC: 0.06 µg/mL (≈ 0.0642 µM)
Staphylococcus aureus [9]
  MIC: 0.5 µg/mL (≈ 0.535 µM)
Streptococcus pneumoniae [10]
  MIC: > 128 µg/mL
Moraxella catarrhalis [11]
  MIC: 1 µg/mL (≈ 1.07 µM)
Streptococcus pneumoniae [12]
  MIC: 0.03 µg/mL (≈ 0.0321 µM)
Streptococcus pneumoniae [13]
  MIC: 0.06 µg/mL (≈ 0.0642 µM)
Staphylococcus aureus [14]
  MIC: > 128 µg/mL
Streptococcus pyogenes [15]
  MIC: 0.13 µg/mL (≈ 0.139 µM)
Streptococcus pneumoniae [16]
  MIC: 2 µg/mL (≈ 2.14 µM)
Streptococcus pneumoniae [17]
  MIC: 0.06 µg/mL (≈ 0.0642 µM)
Staphylococcus aureus [18]
  MIC: 0.5 µg/mL (≈ 0.535 µM)
Haemophilus influenzae [19]
  MIC: 8 µg/mL (≈ 8.55 µM)
Streptococcus pyogenes [20]
  MIC: 0.5 µg/mL (≈ 0.535 µM)
Staphylococcus aureus [21]
  MIC: 1 µg/mL (≈ 1.07 µM)
Haemophilus influenzae [22]
  MIC: 8 µg/mL (≈ 8.55 µM)
Streptococcus pneumoniae [23]
  MIC: 4 µg/mL (≈ 4.28 µM)
Staphylococcus aureus [24]
  MIC: 0.25 µg/mL (≈ 0.267 µM)
Streptococcus pneumoniae [25]
  MIC: 0.06 µg/mL (≈ 0.0642 µM)

## CCOC(=O)[C@H]1[C@H](C)O[C@@H](O[C@H]2[C@H](N(C)C)[C@@H](O)[C@H](O[C@H]3[C@@H](CC=O)C[C@@H](C)[C@@H](O)CN(C)CC(/C=C/Cc4cccc5cccnc45)CCOC(=O)C[C@@H](OC(=O)CC)[C@@H]3OC)O[C@@H]2C)C[C@]1(C)O (stereo not given in full)
Streptococcus pneumoniae [1]
  MIC: 128 µg/mL (≈ 130 µM)
Haemophilus influenzae [2]
  MIC: 8 µg/mL (≈ 8.11 µM)
Staphylococcus aureus [3]
  MIC: 0.25 µg/mL (≈ 0.253 µM)
Moraxella catarrhalis [4]
  MIC: 2 µg/mL (≈ 2.03 µM)
Streptococcus pyogenes [5]
  MIC: > 128 µg/mL
Streptococcus pneumoniae [6]
  MIC: 128 µg/mL (≈ 130 µM)
Haemophilus influenzae [7]
  MIC: 32 µg/mL (≈ 32.4 µM)
Streptococcus pneumoniae [8]
  MIC: 0.03 µg/mL (≈ 0.0304 µM)
Staphylococcus aureus [9]
  MIC: 0.5 µg/mL (≈ 0.507 µM)
Streptococcus pneumoniae [10]
  MIC: 128 µg/mL (≈ 130 µM)
Moraxella catarrhalis [11]
  MIC: 1 µg/mL (≈ 1.01 µM)
Streptococcus pneumoniae [12]
  MIC: 0.015 µg/mL (≈ 0.0152 µM)
Streptococcus pneumoniae [13]
  MIC: 0.03 µg/mL (≈ 0.0304 µM)
Staphylococcus aureus [14]
  MIC: > 128 µg/mL
Streptococcus pyogenes [15]
  MIC: 0.06 µg/mL (≈ 0.0608 µM)
Streptococcus pneumoniae [16]
  MIC: 8 µg/mL (≈ 8.11 µM)
Streptococcus pneumoniae [17]
  MIC: 0.015 µg/mL (≈ 0.0152 µM)
Staphylococcus aureus [18]
  MIC: 0.25 µg/mL (≈ 0.253 µM)
Haemophilus influenzae [19]
  MIC: 2 µg/mL (≈ 2.03 µM)
Streptococcus pyogenes [20]
  MIC: 0.25 µg/mL (≈ 0.253 µM)
Staphylococcus aureus [21]
  MIC: 0.5 µg/mL (≈ 0.507 µM)
Haemophilus influenzae [22]
  MIC: 8 µg/mL (≈ 8.11 µM)
Streptococcus pneumoniae [23]
  MIC: 8 µg/mL (≈ 8.11 µM)
Staphylococcus aureus [24]
  MIC: 0.25 µg/mL (≈ 0.253 µM)
Streptococcus pneumoniae [25]
  MIC: 0.015 µg/mL (≈ 0.0152 µM)

## CCOC(=O)[C@H]1[C@H](C)O[C@@H](O[C@H]2[C@H](N(C)C)[C@@H](O)[C@H](O[C@H]3[C@@H](CC=O)C[C@@H](C)[C@@H](O)CN(C)CCC[C@H](C/C=C/c4cccnc4)OC(=O)C[C@@H](OC(=O)CC)[C@@H]3OC)O[C@@H]2C)C[C@@]1(C)O
Streptococcus pneumoniae [1]
  MIC: > 128 µg/mL
Haemophilus influenzae [2]
  MIC: 8 µg/mL (≈ 8.55 µM)
Staphylococcus aureus [3]
  MIC: 0.25 µg/mL (≈ 0.267 µM)
Moraxella catarrhalis [4]
  MIC: 1 µg/mL (≈ 1.07 µM)
Streptococcus pyogenes [5]
  MIC: > 128 µg/mL
Streptococcus pneumoniae [6]
  MIC: > 128 µg/mL
Haemophilus influenzae [7]
  MIC: 32 µg/mL (≈ 34.2 µM)
Streptococcus pneumoniae [8]
  MIC: 0.03 µg/mL (≈ 0.032 µM)
Staphylococcus aureus [9]
  MIC: 0.5 µg/mL (≈ 0.534 µM)
Streptococcus pneumoniae [10]
  MIC: > 128 µg/mL
Moraxella catarrhalis [11]
  MIC: 1 µg/mL (≈ 1.07 µM)
Streptococcus pneumoniae [12]
  MIC: 0.015 µg/mL (≈ 0.016 µM)
Streptococcus pneumoniae [13]
  MIC: 0.03 µg/mL (≈ 0.032 µM)
Staphylococcus aureus [14]
  MIC: > 128 µg/mL
Streptococcus pyogenes [15]
  MIC: 0.06 µg/mL (≈ 0.0641 µM)
Streptococcus pneumoniae [16]
  MIC: 32 µg/mL (≈ 34.2 µM)
Streptococcus pneumoniae [17]
  MIC: 0.03 µg/mL (≈ 0.032 µM)
Staphylococcus aureus [18]
  MIC: 0.5 µg/mL (≈ 0.534 µM)
Haemophilus influenzae [19]
  MIC: 2 µg/mL (≈ 2.14 µM)
Streptococcus pyogenes [20]
  MIC: 0.5 µg/mL (≈ 0.534 µM)
Staphylococcus aureus [21]
  MIC: 1 µg/mL (≈ 1.07 µM)
Haemophilus influenzae [22]
  MIC: 16 µg/mL (≈ 17.1 µM)
Streptococcus pneumoniae [23]
  MIC: 32 µg/mL (≈ 34.2 µM)
Staphylococcus aureus [24]
  MIC: 0.25 µg/mL (≈ 0.267 µM)
Streptococcus pneumoniae [25]
  MIC: 0.03 µg/mL (≈ 0.032 µM)
